The species entered for test [1] is Rattus norvegicus. Nature of the test: Compound was tested for antihypertensive activity in rat after 4 hr postdose. The class given is functional. In outline:
(§1)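 DOCA/saline hypertensive Sprague-Dawley rats (250-350 g), six per group, given 10 mg/kg doca s.c. daily with saline until systolic BP reached 170 mmHg (usually 3-4 weeks). Oral 25 mg/kg in 5 mL/kg 1% methylcellulose. Systolic BP by tail-cuff before and 1, 4, 24 h after; drop reported as mean ± SD.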

For test [2], the species on record is Rattus norvegicus. Kind of test: Diuretic activity in rats at time intervals of 5-24 hours. The class given is functional, Urine. In outline: (§2)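 Male Sabra rats (170-200 g), starved 18 h, given 50 mg/kg by stomach tube in saline (25 mL/kg load), eight per compound, saline and furosemide controls run alongside. Held two per metabolic cage at 22 °C without food or water. Urine volume measured at 5 and 24 h collections.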

Test [3] is filed under the species Rattus norvegicus. Nature of the test: Saluretic activity in rats after 0-5 hours, as potassium ion concentration in urine. The class given is functional. An outline of the steps: (§3)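 Male Sabra rats (170-200 g), fasted 18 h, dosed orally 50 mg/kg in saline at 25 mL/kg, eight per compound, two per metabolic cage, no food or water. Urine collected 5 and 24 h after dosing and centrifuged. Chloride titrated with Hg(NO3)2/diphenylcarbazone after HNO3 acidification; Na+ and K+ by atomic absorption.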

For test [4], the species on record is Rattus norvegicus. Kind of test: Saluretic activity in rats after 0-24 hours, as potassium ion concentration in urine. The class given is functional. An outline of the steps:
as §3

Test [5] is filed under the species Rattus norvegicus. Kind of test: Saluretic activity in rats after 0-5 hours, as chloride ion concentration in urine. The class given is functional. An outline of the steps:
as §3

Test [6] is filed under the species Rattus norvegicus. Nature of the test: Saluretic activity in rats after 0-5 hours, as ratio of Na+/K+ ion concentration in urine. The class given is functional. An outline of the steps:
as §3

The species entered for test [7] is Rattus norvegicus. Kind of test: Saluretic activity in rats after 5-24 hours, as potassium ion concentration in urine. The class given is functional. In outline: as §3
For test [8], the species on record is Rattus norvegicus. Kind of test: Saluretic activity in rats after 0-5 hours, as sodium ion concentration in urine. The class given is functional. In outline: as §3
The species named for test [9] is Rattus norvegicus. Kind of test: Diuretic activity in rats at time intervals of 0-24 hours. The class given is functional, Urine. An outline of the steps: as §2
For test [10], the species on record is Rattus norvegicus. Nature of the test: Saluretic activity in rats after 5-24 hours, as sodium ion concentration in urine. The class given is functional. In outline: as §3
Test [11] is filed under the species Rattus norvegicus. Nature of the test: Saluretic activity in rats after 0-24 hours, as chloride ion concentration in urine. The class given is functional. An outline of the steps:
as §3

Test [12] is filed under the species Rattus norvegicus. Kind of test: Compound was tested for antihypertensive activity in rat after 1 hr postdose. The class given is functional. An outline of the steps: as §1
The species named for test [13] is Rattus norvegicus. Kind of test: Compound was tested for antihypertensive activity in rat after 24 hr postdose. The class given is functional. In outline:
as §1

Test [14] is filed under the species Rattus norvegicus. Nature of the test: Saluretic activity in rats after 0-24 hours, as ratio of Na+/K+ ion concentration in urine. The class given is functional. An outline of the steps:
as §3

Test [15] is filed under the species Rattus norvegicus. Kind of test: Diuretic activity in rats at time intervals of 0-5 hours. The class given is functional, Urine. An outline of the steps:
as §2

Test [16] is filed under the species Rattus norvegicus. Kind of test: Saluretic activity in rats after 5-24 hours, as chloride ion concentration in urine. The class given is functional. In outline: as §3
Test [17] is filed under the species Rattus norvegicus. Kind of test: Saluretic activity in rats after 5-24 hours, as ratio of Na+/K+ ion concentration in urine. The class given is functional. In outline:
as §3

Test [18] is filed under the species Rattus norvegicus. Nature of the test: Saluretic activity in rats after 0-24 hours, as sodium ion concentration in urine. The class given is functional. In outline: as §3

On to `CN1NCc2cc(Cl)c(S(N)(=O)=O)cc2C1=O`, for which the “Decrease in blood pressure” value turned out to be 45 mmHg in [1], 31.3 mmHg in test [12] and 22.7 mmHg in test [13]. For the same molecule, the Diuretic activity in test [2] was determined as 6.8 mL; in [9], 11.8 mL; in test [15] it was 5 mL. The Saluretic activity in [3] came out at 2.55 m equiv kg-1; in test [4] it was 7.82 m equiv kg-1; in test [5], 6.2 m equiv kg-1; in test [7], 5.27 m equiv kg-1; in [8], 4.45 m equiv kg-1; in [10] it was 5.98 m equiv kg-1. The Saluretic activity turned out to be 9.35 m equiv kg-1 in test [11], 3.15 m equiv kg-1 in test [16] and 10.43 m equiv kg-1 in [18]. The results for the Ratio in test [6], in [14] and in [17] were 1.74, 1.33 and 1.13, respectively.
Turning to `NS(=O)(=O)c1cc2c(cc1Cl)CNNC2=O`, the “Decrease in blood pressure” value in test [1] is given as 31 mmHg; in [12], 24.7 mmHg; in test [13], 27 mmHg. The figures for the Diuretic activity in test [2], in [9] and in test [15] were 6.2 mL, 12.7 mL and 6.5 mL, respectively. In addition, the Saluretic activity in test [3] worked out at 2.18 m equiv kg-1; in test [4], 5.63 m equiv kg-1; in test [5], 8.32 m equiv kg-1; in test [7], 3.45 m equiv kg-1; in test [8], 6.55 m equiv kg-1; in test [10] it was 4.36 m equiv kg-1. In addition, the Saluretic activity turned out to be 12.48 m equiv kg-1 in test [11], 4.16 m equiv kg-1 in test [16] and 10.91 m equiv kg-1 in test [18]. In addition, the Ratio in [6] was 3; in test [14] it was 1.94; in test [17], 1.27.
Take `Cn1ncc2cc(S(N)(=O)=O)c(Cl)cc2c1=O`: the “Decrease in blood pressure” value amounted to 47 mmHg in test [1], 29.7 mmHg in test [12] and 19.3 mmHg in [13]. For the same molecule, the Diuretic activity in test [2] worked out at 2.6 mL; in test [9], 4.8 mL; in test [15], 2.2 mL. Further, the Saluretic activity in test [3] worked out at 1.24 m equiv kg-1; in test [4], 5.16 m equiv kg-1; in [5], 2.22 m equiv kg-1; in test [7], 3.92 m equiv kg-1; in [8], 2.58 m equiv kg-1; in test [10], 5.26 m equiv kg-1. Further, the Saluretic activity stood at 7.22 m equiv kg-1 in test [11], 5 m equiv kg-1 in [16] and 7.84 m equiv kg-1 in test [18]. The figures for the Ratio in [6], in test [14] and in test [17] were 2.1, 1.52 and 1.34, respectively.
As for `NS(=O)(=O)c1cc2c(O)nncc2cc1Cl`, the “Decrease in blood pressure” value was 33.7 mmHg in [1], 13.7 mmHg in test [12] and 38 mmHg in [13]. In addition, the Diuretic activity in test [2] is 3.6 mL; in test [9], 11.3 mL; in test [15] it was 7.7 mL. The Saluretic activity in test [3] is recorded as 2.55 m equiv kg-1; in test [4], 5.06 m equiv kg-1; in test [5], 9.87 m equiv kg-1; in test [7] it was 2.51 m equiv kg-1; in test [8] it was 8.16 m equiv kg-1; in test [10] it was 4.21 m equiv kg-1. For the same molecule, the Saluretic activity in test [11] came to 13.97 m equiv kg-1; in [16], 4.1 m equiv kg-1; in test [18], 12.37 m equiv kg-1. Moreover, the Ratio was determined as 3.18 in test [6], 2.44 in test [14] and 1.68 in test [17].
For the molecule `Cn1ncc2cc(Cl)c(S(N)(=O)=O)cc2c1=O`, the entries for the “Decrease in blood pressure” value in test [1], in [12] and in test [13] were 47.7 mmHg, 31.7 mmHg and 26.3 mmHg, respectively. Also, the results for the Diuretic activity in test [2], in test [9] and in test [15] were 2.7 mL, 8.8 mL and 6.1 mL, respectively. Moreover, the Saluretic activity in [3] came to 2.67 m equiv kg-1; in test [4], 4.76 m equiv kg-1; in test [5], 7.27 m equiv kg-1; in test [7], 2.09 m equiv kg-1; in [8], 8.7 m equiv kg-1; in test [10] it was 2.4 m equiv kg-1. The Saluretic activity is given as 9.57 m equiv kg-1 in test [11], 2.3 m equiv kg-1 in [16] and 11.1 m equiv kg-1 in test [18]. Further, the Ratio in [6] is on record as 3.27; in test [14], 2.33; in test [17] it was 1.15.
Consider `NS(=O)(=O)c1cc2c(cc1Cl)CNN(Cc1ccco1)C2=O`, for which the entries for the “Decrease in blood pressure” value in test [1], in test [12] and in [13] were 31.3 mmHg, 25.3 mmHg and 23 mmHg, respectively. The Diuretic activity turned out to be 3.8 mL in [2], 10.5 mL in test [9] and 6.7 mL in test [15]. Besides, the Saluretic activity in test [3] amounted to 2.38 m equiv kg-1; in [4], 5.75 m equiv kg-1; in test [5] it was 8.45 m equiv kg-1; in test [7], 3.37 m equiv kg-1; in test [8], 6.74 m equiv kg-1; in test [10], 3.09 m equiv kg-1. The Saluretic activity was determined as 11.43 m equiv kg-1 in test [11], 2.98 m equiv kg-1 in test [16] and 9.83 m equiv kg-1 in test [18]. The Ratio is recorded as 2.83 in [6], 1.71 in [14] and 0.92 in test [17].
Take `NS(=O)(=O)c1cc2c(cc1Cl)C(=O)NNC2`: the “Decrease in blood pressure” value stood at 51 mmHg in test [1], 34.7 mmHg in [12] and 47.7 mmHg in [13]. Also, the Diuretic activity came out at 3.7 mL in test [2], 6.6 mL in [9] and 2.9 mL in test [15]. For the same molecule, the Saluretic activity in [3] turned out to be 1.58 m equiv kg-1; in test [4], 5.52 m equiv kg-1; in [5], 3.49 m equiv kg-1; in test [7] it was 3.94 m equiv kg-1; in [8] it was 3.23 m equiv kg-1; in test [10] it was 5.84 m equiv kg-1. Also, the Saluretic activity in test [11] amounted to 9.77 m equiv kg-1; in [16], 6.28 m equiv kg-1; in test [18], 9.07 m equiv kg-1. Besides, the values for the Ratio in test [6], in test [14] and in test [17] were 2.04, 1.64 and 1.48, respectively.
Regarding `NS(=O)(=O)c1cc2cnn(-c3cccc(C(F)(F)F)c3)c(=O)c2cc1Cl`, the “Decrease in blood pressure” value turned out to be 54 mmHg in [1], 35.6 mmHg in [12] and 27.7 mmHg in [13]. Also, the Diuretic activity in test [2] is 4 mL; in test [9], 4.9 mL; in test [15], 0.9 mL. In addition, the Saluretic activity in test [3] turned out to be 0.49 m equiv kg-1; in test [4], 5.16 m equiv kg-1; in [7], 4.67 m equiv kg-1; in test [8], 0.82 m equiv kg-1; in [18], 7.41 m equiv kg-1. Moreover, the Ratio in test [6] is 1.66; in [14] it was 1.44; in test [17], 1.41.
Turning to `NNc1nncc2ccccc12` [HYDRALAZINE], the “Decrease in blood pressure” value in [1] came to 75.1 mmHg; in [12] it was 72.4 mmHg; in test [13], 35.3 mmHg.
On to `NS(=O)(=O)c1cc2c(cc1Cl)NCNS2(=O)=O` [HYDROCHLOROTHIAZIDE], for which the “Decrease in blood pressure” value in test [1] worked out at 36.7 mmHg; in test [12], 28.6 mmHg; in test [13], 18 mmHg.

Source of the values: ChEMBL document CHEMBL1123499, “Synthesis, saludiuretic, and antihypertensive activity of 6,7-disubstituted 1(2H)- and 3,4-dihydro-1(2H)-phthalazinones” (1986).
